Reference: ChEMBL document CHEMBL1129639, “Synthesis and cardiotonic activity of novel pyrimidine derivatives: crystallographic and quantum chemical studies” (J Med Chem, 1996)

Assays:
[1] = species on record: Cavia porcellus; test: Effect on the contractile force of spontaneously beating atria from Reserpine-treated guinea pigs as percentage variation from the control at concentration of 3 x 10E-5 M; format: functional
Procedure, shortened: (§1)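 Atria from reserpine-treated guinea pigs (reserpine 2 mg/kg ip, 48 and 24 h before death; only tyramine-unresponsive preparations used). Bath solution at 29 °C, gassed 95% O2/5% CO2, pH 7.5, resting tension […]. After 90 min equilibration, compound added cumulatively, 5 min per concentration. Isometric developed-tension amplitude or beating rate given as % variation from untreated control. Mean ± SEM, 6-10 assays.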

[2] = species on record: Cavia porcellus; test: Effect on the contractile force of spontaneously beating atria from Reserpine-treated guinea pigs as percentage variation from the control at concentration of 10E-6 M; format: functional; procedure, shortened: as §1
[3] = species on record: Cavia porcellus; test: Compound was evaluated for its effect on the frequency rate of spontaneously beating atria from Reserpine-treated guinea pigs as percentage variation from the control at concentration of 3 x 10E-5 M; format: functional; procedure, shortened: as §1
[4] = species on record: Cavia porcellus; test: Effect on the frequency rate of spontaneously beating atria from Reserpine-treated guinea pigs as percentage variation from the control at concentration of 10E-5 M; format: functional; procedure, shortened: as §1
[5] = species on record: Cavia porcellus; test: Compound was evaluated for its effect on the frequency rate of spontaneously beating atria from Reserpine-treated guinea pigs as percentage variation from the control at concentration of 3 x 10E-6 M; format: functional; procedure, shortened: as §1
[6] = species on record: Cavia porcellus; test: Compound was evaluated for its effect on the frequency rate of spontaneously beating atria from Reserpine-treated guinea pigs as percentage variation from the control at concentration of 3 x 10E-4 M; format: functional; procedure, shortened: as §1
[7] = species on record: Cavia porcellus; test: Effect on the contractile force of spontaneously beating atria from Reserpine-treated guinea pigs as percentage variation from the control at concentration of 10E-5 M; format: functional; procedure, shortened: as §1
[8] = species on record: Cavia porcellus; test: Effect on the contractile force of spontaneously beating atria from Reserpine-treated guinea pigs as percentage variation from the control at concentration of 10E-3 M; format: functional; procedure, shortened: as §1
[9] = species on record: Cavia porcellus; test: Effect on the contractile force of spontaneously beating atria from Reserpine-treated guinea pigs as percentage variation from the control at concentration of 3 x 10E-6 M; format: functional; procedure, shortened: as §1
[10] = species on record: Cavia porcellus; test: Effect on the frequency rate of spontaneously beating atria from Reserpine-treated guinea pigs as percentage variation from the control at concentration of 10E-4 M; format: functional; procedure, shortened: as §1
[11] = species on record: Cavia porcellus; test: Effect on the contractile force of spontaneously beating atria from Reserpine-treated guinea pigs as percentage variation from the control at concentration of 3 x 10E-4 M; format: functional; procedure, shortened: as §1
[12] = species on record: Cavia porcellus; test: Effect on the contractile force of spontaneously beating atria from Reserpine treated guinea pigs as percentage variation from the control at concentration of 10E-4 M; format: functional; procedure, shortened: as §1
[13] = species on record: Cavia porcellus; test: Effect on the frequency rate of spontaneously beating atria from Reserpine-treated guinea pigs as percentage variation from the control at concentration of 10E-3 M; format: functional; procedure, shortened: as §1
[14] = species on record: Cavia porcellus; test: Effect on the frequency rate of spontaneously beating atria from Reserpine-treated guinea pigs as percentage variation from the control at concentration of 10E-6 M; format: functional; procedure, shortened: as §1
[15] = species on record: Cavia porcellus; test: Inotropic effect in electrically driven left atrium from reserpine-treated guinea pigs at concentration of 10E-3 M; format: functional, Cardiac atrium
Procedure, shortened: (§2)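 Electrically driven left atrium from reserpine-treated guinea pigs (tyramine-unresponsive), 29 °C, pH 7.5, resting tension […], 90 min equilibration. Compound dissolved in DMSO and added cumulatively, 5 min per step. Where used, adenosine deaminase was preincubated 20 min, and basal force was taken after ADA addition. Developed tension given as % change over control. Mean ± SEM of six assays.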

[16] = species on record: Cavia porcellus; test: Inotropic effect in electrically driven left atrium from reserpine-treated guinea pigs at concentration of 3 x 10E-4 M; format: functional, Cardiac atrium; procedure, shortened: as §2
[17] = species on record: Cavia porcellus; test: Inotropic effect in electrically driven left atrium from reserpine-treated guinea pigs at concentration of 3 x 10E-5 M; format: functional, Cardiac atrium; procedure, shortened: as §2
[18] = species on record: Cavia porcellus; test: Inotropic effect in electrically driven left atrium from reserpine-treated guinea pigs at concentration of 10E-5 M; format: functional, Cardiac atrium; procedure, shortened: as §2
[19] = species on record: Cavia porcellus; test: Inotropic effect in electrically driven left atrium from reserpine-treated guinea pigs at concentration of 10E-4 M; format: functional, Cardiac atrium; procedure, shortened: as §2
[20] = species on record: Cavia porcellus; test: Inotropic effect in electrically driven left atrium from reserpine-treated guinea pigs at concentration of 3 x 10E-6 M; format: functional, Cardiac atrium; procedure, shortened: as §2
[21] = species on record: Cavia porcellus; test: Inotropic effect in electrically driven left atrium from reserpine-treated guinea pigs at concentration of 10E-6 M; format: functional, Cardiac atrium; procedure, shortened: as §2

For `CN(C)c1nccc(Cc2ccccc2)n1`, the Variation [1] was 3.17%, the Variation [2] was 6.43% and the Variation [3] was 3.03%. For the same compound, the Variation [4] was 3.03%, the Variation [5] was 0% and the Variation [6] was -9.09%. It also gave a Variation [7] of 9.18%, a Variation [8] of -57.09% and a Variation [9] of 10.71%. It also gave a Variation [10] of -3.03%, a Variation [11] of -46.99% and a Variation [12] of -32.51%. For the same compound, the Variation [13] was -12.12% and the Variation [14] was 0%.
Compound `CCOC(=O)c1cnc(N(C)C)nc1C(=O)OCC` has a Variation [1] of -5.33%, a Variation [2] of 0% and a Variation [3] of -7.41%. For the same compound, the Variation [4] was -4.76%, the Variation [5] was 0% and the Variation [6] was -55.55%. For the same compound, the Variation [7] was 0.54%, the Variation [8] was -100% and the Variation [9] was 2.18%. It also gave a Variation [10] of -40.77%, a Variation [11] of -76.47% and a Variation [12] of -48.31%. The Variation [13] was -100% and the Variation [14] was 0%.
Work on `CCCc1ccnc(N(C)C)n1` yielded a Variation [1] of -10.63%, a Variation [2] of 0% and a Variation [3] of -31.58%. The Variation [4] was -26.31%, the Variation [5] was -5.29% and the Variation [6] was -52.63%. For the same compound, the Variation [7] was 3.15%, the Variation [8] was -91.86% and the Variation [9] was 7.18%. The Variation [10] was -52.63%, the Variation [11] was -73.58% and the Variation [12] was -64.06%. It also gave a Variation [13] of -52.63% and a Variation [14] of 0%.
With `Nc1cc(-c2ccncc2)c[nH]c1=O` [INAMRINONE] the Variation [1] was 4.5%, the Variation [2] was 0% and the Variation [3] was 1.5%. For the same compound, the Variation [4] was 0%, the Variation [5] was 0% and the Variation [6] was 7.2%. The Variation [7] was 0.52%, the Variation [8] was 23.12% and the Variation [9] was 0%. For the same compound, the Variation [10] was 6.25%, the Variation [11] was 19.03% and the Variation [12] was 10.22%. For the same compound, the Variation [13] was 9.87% and the Variation [14] was 0%.
With `Cc1[nH]c(=O)c(C#N)cc1-c1ccncc1` [MILRINONE] the Variation [1] was 30.32%, the Variation [15] was 42.89% and the Variation [2] was 0%. For the same compound, the Variation [3] was 27.09%, the Variation [4] was 15.22% and the Variation [5] was 0%. The Variation [6] was 42.85%, the Variation [16] was 45.61% and the Variation [7] was 16.31%. It also gave a Variation [8] of 31.09%, a Variation [17] of 22.81% and a Variation [9] of 0%. For the same compound, the Variation [18] was 13.25%, the Variation [10] was 34.16% and the Variation [11] was 45.62%. The Variation [12] was 37.77%, the Variation [19] was 35.61% and the Variation [13] was 37.2%. It also gave a Variation [20] of 9.31%, a Variation [21] of 0% and a Variation [14] of 0%.
